Three compounds from ChEMBL document CHEMBL5046302, “Identification and Evaluation of Brominated Carbazoles as a Novel Antibiotic Adjuvant Scaffold in MRSA” (2022) can be followed below.

By MIC is commonly meant the lowest concentration found to suppress growth.

Values after ≈ are worked out from the molar mass of the structure shown.

Common to all, as to format: functional
Test [1] relates to Staphylococcus aureus. Kind of test: Antibacterial activity against methicillin-resistant Staphylococcus aureus ATCC 43300 assessed as inhibition of bacterial growth after 18 hrs by CLSI protocol based broth microdilution assay. The method, boiled down:
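Broth microdilution MIC of carbazole alone vs MRSA ATCC 43300, tested up to 200 μM.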
For orientation: Dilution methods test growth across graded concentrations, often in twofold steps.

In test [2] the test system is Staphylococcus aureus. Kind of test: Potentiation of ampicillin induced antibacterial activity against methicillin-resistant Staphylococcus aureus USA300 assessed as ampicillin MIC at 50 uM after 18 hrs by CLSI protocol based broth microdilution assay.
The subject of test [3] is Staphylococcus aureus. Kind of test: Potentiation of oxacillin induced antibacterial activity against methicillin-resistant Staphylococcus aureus USA300 assessed as fold change in oxacillin MIC at 50 uM after 18 hrs by CLSI protocol based broth microdilution assay.
Test [4] concerns Staphylococcus aureus. Kind of test: Potentiation of oxacillin induced antibacterial activity against methicillin-resistant Staphylococcus aureus COL assessed as oxacillin MIC at 50 uM after 18 hrs by CLSI protocol based broth microdilution assay.
Test [5] deals with Staphylococcus aureus. Kind of test: Potentiation of ceftazidime induced antibacterial activity against methicillin-resistant Staphylococcus aureus ATCC 43300 assessed as ceftazidime MIC at 50 uM after 18 hrs by CLSI protocol based broth microdilution assay.
Test [6] deals with Staphylococcus aureus. Kind of test: Potentiation of methicillin induced antibacterial activity against methicillin-resistant Staphylococcus aureus USA300 assessed as fold change in methicillin MIC at 50 uM after 18 hrs by CLSI protocol based broth microdilution assay.
For test [7], the system named is Staphylococcus aureus. Kind of test: Potentiation of ampicillin induced antibacterial activity against methicillin-resistant Staphylococcus aureus COL assessed as ampicillin MIC at 50 uM after 18 hrs by CLSI protocol based broth microdilution assay.
Test [8] has as its system Staphylococcus aureus. Kind of test: Potentiation of ampicillin induced antibacterial activity against methicillin-resistant Staphylococcus aureus ATCC 43300 assessed as fold change in ampicillin MIC at 50 uM after 18 hrs by CLSI protocol based broth microdilution assay.
Test [9] relates to Staphylococcus aureus. Kind of test: Potentiation of ceftazidime induced antibacterial activity against methicillin-resistant Staphylococcus aureus ATCC 43300 assessed as fold change in ceftazidime MIC at 50 uM after 18 hrs by CLSI protocol based broth microdilution assay.
In test [10] the test system is Staphylococcus aureus. Kind of test: Potentiation of oxacillin induced antibacterial activity against methicillin-resistant Staphylococcus aureus USA300 assessed as oxacillin MIC at 50 uM after 18 hrs by CLSI protocol based broth microdilution assay.
For test [11], the system named is Staphylococcus aureus. Kind of test: Potentiation of methicillin induced antibacterial activity against methicillin-resistant Staphylococcus aureus COL assessed as methicillin MIC at 50 uM after 18 hrs by CLSI protocol based broth microdilution assay.
Test [12] relates to Staphylococcus aureus. Kind of test: Potentiation of ampicillin induced antibacterial activity against methicillin-resistant Staphylococcus aureus USA300 assessed as fold change in ampicillin MIC at 50 uM after 18 hrs by CLSI protocol based broth microdilution assay.
Test [13] deals with Staphylococcus aureus. Kind of test: Potentiation of cefoxitin induced antibacterial activity against methicillin-resistant Staphylococcus aureus USA300 assessed as fold change in cefoxitin MIC at 50 uM after 18 hrs by CLSI protocol based broth microdilution assay.
The test system of test [14] is Staphylococcus aureus. Kind of test: Potentiation of methicillin induced antibacterial activity against methicillin-resistant Staphylococcus aureus ATCC 43300 assessed as methicillin MIC at 50 uM after 18 hrs by CLSI protocol based broth microdilution assay.
Test [15] concerns Staphylococcus aureus. Kind of test: Potentiation of ceftazidime induced antibacterial activity against methicillin-resistant Staphylococcus aureus USA100 assessed as ceftazidime MIC at 50 uM after 18 hrs by CLSI protocol based broth microdilution assay.
Test [16] deals with Staphylococcus aureus. Kind of test: Potentiation of ampicillin induced antibacterial activity against methicillin-resistant Staphylococcus aureus USA100 assessed as fold change in ampicillin MIC at 50 uM after 18 hrs by CLSI protocol based broth microdilution assay.
In test [17] the test system is Staphylococcus aureus. Kind of test: Potentiation of ceftazidime induced antibacterial activity against methicillin-resistant Staphylococcus aureus USA300 assessed as fold change in ceftazidime MIC at 50 uM after 18 hrs by CLSI protocol based broth microdilution assay.
The subject of test [18] is Staphylococcus aureus. Kind of test: Potentiation of methicillin induced antibacterial activity against methicillin-resistant Staphylococcus aureus USA100 assessed as fold change in methicillin MIC at 50 uM after 18 hrs by CLSI protocol based broth microdilution assay.
Test [19] relates to Staphylococcus aureus. Kind of test: Potentiation of ampicillin induced antibacterial activity against methicillin-resistant Staphylococcus aureus ATCC 43300 assessed as ampicillin MIC at 50 uM after 18 hrs by CLSI protocol based broth microdilution assay.
Test [20] deals with Staphylococcus aureus. Kind of test: Potentiation of oxacillin induced antibacterial activity against methicillin-resistant Staphylococcus aureus ATCC 43300 assessed as oxacillin MIC at 50 uM after 18 hrs by CLSI protocol based broth microdilution assay.
Test [21] deals with Staphylococcus aureus. Kind of test: Potentiation of cefoxitin induced antibacterial activity against methicillin-resistant Staphylococcus aureus ATCC 43300 assessed as cefoxitin MIC at 50 uM after 18 hrs by CLSI protocol based broth microdilution assay.
In test [22] the test system is Staphylococcus aureus. Kind of test: Potentiation of oxacillin induced antibacterial activity against methicillin-resistant Staphylococcus aureus COL assessed as fold change in oxacillin MIC at 50 uM after 18 hrs by CLSI protocol based broth microdilution assay.
Test [23] concerns Staphylococcus aureus. Kind of test: Potentiation of cefoxitin induced antibacterial activity against methicillin-resistant Staphylococcus aureus USA100 assessed as cefoxitin MIC at 50 uM after 18 hrs by CLSI protocol based broth microdilution assay.
The test system of test [24] is Staphylococcus aureus. Kind of test: Potentiation of oxacillin induced antibacterial activity against methicillin-resistant Staphylococcus aureus ATCC 43300 assessed as fold change in oxacillin MIC at 50 uM after 18 hrs by CLSI protocol based broth microdilution assay.
Test [25] deals with Staphylococcus aureus. Kind of test: Potentiation of ampicillin induced antibacterial activity against methicillin-resistant Staphylococcus aureus USA100 assessed as ampicillin MIC at 50 uM after 18 hrs by CLSI protocol based broth microdilution assay.
Test [26] deals with Staphylococcus aureus. Kind of test: Potentiation of ceftazidime induced antibacterial activity against methicillin-resistant Staphylococcus aureus COL assessed as fold change in ceftazidime MIC at 50 uM after 18 hrs by CLSI protocol based broth microdilution assay.
Test [27] relates to Staphylococcus aureus. Kind of test: Potentiation of methicillin induced antibacterial activity against methicillin-resistant Staphylococcus aureus USA300 assessed as methicillin MIC at 50 uM after 18 hrs by CLSI protocol based broth microdilution assay.
Test [28] relates to Staphylococcus aureus. Kind of test: Potentiation of cefoxitin induced antibacterial activity against methicillin-resistant Staphylococcus aureus COL assessed as cefoxitin MIC at 50 uM after 18 hrs by CLSI protocol based broth microdilution assay.
Test [29] relates to Staphylococcus aureus. Kind of test: Potentiation of cefoxitin induced antibacterial activity against methicillin-resistant Staphylococcus aureus USA100 assessed as fold change in cefoxitin MIC at 50 uM after 18 hrs by CLSI protocol based broth microdilution assay.
Test [30] relates to Staphylococcus aureus. Kind of test: Potentiation of oxacillin induced antibacterial activity against methicillin-resistant Staphylococcus aureus USA 100 assessed as fold change in oxacillin MIC at 50 uM after 18 hrs by CLSI protocol based broth microdilution assay.
Test [31] deals with Staphylococcus aureus. Kind of test: Potentiation of cefoxitin induced antibacterial activity against methicillin-resistant Staphylococcus aureus USA300 assessed as cefoxitin MIC at 50 uM after 18 hrs by CLSI protocol based broth microdilution assay.
Test [32] deals with Staphylococcus aureus. Kind of test: Potentiation of methicillin induced antibacterial activity against methicillin-resistant Staphylococcus aureus ATCC 43300 assessed as fold change in methicillin MIC at 50 uM after 18 hrs by CLSI protocol based broth microdilution assay.

For `Brc1cccc2c1[nH]c1ccccc12`, the MIC with Staphylococcus aureus [1] was greater than 200 µM; in the test on Staphylococcus aureus [2], 8 µg/mL; in the test with Staphylococcus aureus [4], 512 µg/mL; in the test with Staphylococcus aureus [5], 64 µg/mL; in the test on Staphylococcus aureus [7] it was 16 µg/mL; in the test on Staphylococcus aureus [10], 16 µg/mL. Besides, the MIC in the test with Staphylococcus aureus [11] was found to be 1020 µg/mL; in the test on Staphylococcus aureus [14] it was 4 µg/mL; in the test with Staphylococcus aureus [15], 256 µg/mL; in the test with Staphylococcus aureus [19], 4 µg/mL; in the test with Staphylococcus aureus [20], 4 µg/mL; in the test on Staphylococcus aureus [21] it was 16 µg/mL. Further, the MIC with Staphylococcus aureus [23] was 16 µg/mL; in the test with Staphylococcus aureus [25], 8 µg/mL; in the test with Staphylococcus aureus [27], 8 µg/mL; in the test with Staphylococcus aureus [28] it was 256 µg/mL; in the test on Staphylococcus aureus [31] it was 16 µg/mL. For the same compound, the “fold change (FC)” value in the test with Staphylococcus aureus [3] came out at 4; in the test on Staphylococcus aureus [6], 4; in the test on Staphylococcus aureus [8], 8; with Staphylococcus aureus [9], 2; in the test with Staphylococcus aureus [12], 1; in the test on Staphylococcus aureus [13], 2. Besides, the “fold change (FC)” value with Staphylococcus aureus [16] is recorded as 4; with Staphylococcus aureus [17], 1; in the test on Staphylococcus aureus [18], 64; with Staphylococcus aureus [22], 1; in the test on Staphylococcus aureus [24], 8; with Staphylococcus aureus [26], 1. For the same compound, the results for the “fold change (FC)” value in the test with Staphylococcus aureus [29], in the test on Staphylococcus aureus [30] and in the test on Staphylococcus aureus [32] were 16, 512 and 1, respectively.
In the case of `Brc1cccc2[nH]c3ccccc3c12`, in the test with Staphylococcus aureus [1], the MIC was found to be 100 µM (≈ 24.6 µg/mL).
As for `Brc1ccc2[nH]c3ccc(Br)cc3c2c1`, the MIC with Staphylococcus aureus [1] was greater than 200 µM; in the test with Staphylococcus aureus [2] it was 8 µg/mL; in the test on Staphylococcus aureus [4], 128 µg/mL; in the test on Staphylococcus aureus [5], 128 µg/mL; with Staphylococcus aureus [7], 8 µg/mL; in the test with Staphylococcus aureus [10] it was 16 µg/mL. Moreover, the minimum inhibitory concentration (MIC) worked out at 1020 µg/mL in the test on Staphylococcus aureus [11]; 2 µg/mL with Staphylococcus aureus [14]; 256 µg/mL in the test with Staphylococcus aureus [15]; 16 µg/mL in the test with Staphylococcus aureus [19]; 8 µg/mL in the test on Staphylococcus aureus [20]; 32 µg/mL in the test with Staphylococcus aureus [21]. In addition, the minimum inhibitory concentration (MIC) was determined as 64 µg/mL in the test with Staphylococcus aureus [23]; 32 µg/mL in the test with Staphylococcus aureus [25]; 8 µg/mL in the test with Staphylococcus aureus [27]; 512 µg/mL in the test with Staphylococcus aureus [28]; 64 µg/mL with Staphylococcus aureus [31]. For the same compound, the “fold change (FC)” value in the test on Staphylococcus aureus [3] was 2; in the test with Staphylococcus aureus [6], 4; with Staphylococcus aureus [8], 1; in the test on Staphylococcus aureus [9], 1; in the test with Staphylococcus aureus [12], 1; in the test with Staphylococcus aureus [13], 1. Moreover, the “fold change (FC)” value in the test with Staphylococcus aureus [16] worked out at 1; in the test with Staphylococcus aureus [17] it was 1; in the test on Staphylococcus aureus [18], 16; with Staphylococcus aureus [22] it was 4; in the test with Staphylococcus aureus [24] it was 4; in the test on Staphylococcus aureus [26], 1. For the same compound, the “fold change (FC)” value with Staphylococcus aureus [29] amounted to 2; in the test on Staphylococcus aureus [30] it was 4; in the test with Staphylococcus aureus [32], 1.
